From ChEMBL document CHEMBL1155584, “Bioactive compounds from Psorothamnus junceus” (J Nat Prod, 2000)
In brackets after ≈: the same amount, converted by molar mass.

Assays:
Assay type in all cases: functional
A549 = assay: Cytotoxicity against human A549 cells by MTT assay
Method in brief: (§1)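 Human tumour lines (A-549 lung carcinoma, MCF-7 breast carcinoma, HT-29 colon adenocarcinoma, SK-MEL-5 melanoma from an axillary node metastasis, Malme-3M melanoma from a lung metastasis) tested with a standard MTT protocol. Adriamycin served as the positive control. Results are reported as GI50.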

MCF7 = assay: Cytotoxicity against human MCF7 cells by MTT assay; method in brief: as §1
HT-29 = assay: Cytotoxicity against human HT29 cells by MTT assay; method in brief: as §1
SK-MEL-5 = assay: Cytotoxicity against human SK-MEL-5 cells by MTT assay; method in brief: as §1
Malme-3M = assay: Cytotoxicity against human MALME-3M cells by MTT assay; method in brief: as §1

Work on `CC1(C)C(=O)C(=C2C=Cc3ccccc3O2)C(=O)C(C)(C)C1=O` [EMORYDONE] yielded a GI50 (A549) of 3 µg/mL (≈ 9.67 µM), a GI50 (MCF7) of 3 µg/mL (≈ 9.67 µM) and a GI50 (HT-29) of 4 µg/mL (≈ 12.9 µM). It also gave a GI50 (SK-MEL-5) of 3 µg/mL (≈ 9.67 µM) and a GI50 (Malme-3M) of 1 µg/mL (≈ 3.22 µM).

`CC(=O)C1=c2oc3c(c2Oc2ccccc21)C(=O)C(C)(C)C(=O)C=3C` [PSOROTHAMNONE A] was tested, and the GI50 (A549) was 40 µg/mL (≈ 119 µM), the GI50 (MCF7) was 60 µg/mL (≈ 178 µM) and the GI50 (HT-29) was 50 µg/mL (≈ 149 µM). It also gave a GI50 (SK-MEL-5) of 20 µg/mL (≈ 59.5 µM) and a GI50 (Malme-3M) of 60 µg/mL (≈ 178 µM).

For `CC1=c2oc3c(c2C(=O)C(C)(C)C1=O)Oc1ccccc1C=3` [PSOROTHAMNONE B], the GI50 (A549) was 30 µg/mL (≈ 102 µM), the GI50 (MCF7) was 40 µg/mL (≈ 136 µM) and the GI50 (HT-29) was 30 µg/mL (≈ 102 µM). The GI50 (SK-MEL-5) was 40 µg/mL (≈ 136 µM) and the GI50 (Malme-3M) was 40 µg/mL (≈ 136 µM).

Work on `COC1=C(C)C(=O)C(C)(C)C(=O)/C1=C1\C=Cc2ccccc2O1` [DALRUBONE] yielded a GI50 (A549) of 0.2 µg/mL (≈ 0.644 µM), a GI50 (MCF7) of 1 µg/mL (≈ 3.22 µM) and a GI50 (HT-29) of 0.02 µg/mL (≈ 0.0644 µM). It also gave a GI50 (SK-MEL-5) of 0.4 µg/mL (≈ 1.29 µM) and a GI50 (Malme-3M) of 2 µg/mL (≈ 6.44 µM).

`COc1cccc2c1C(=O)c1c(O)c3c(c(O)c1C2=O)C[C@@](O)(C(=O)CO)C[C@@H]3O[C@H]1C[C@H](N)[C@H](O)[C@H](C)O1` [DOXORUBICIN] gave a GI50 (A549) of 0.04 µg/mL (≈ 0.0736 µM), a GI50 (MCF7) of 0.2 µg/mL (≈ 0.368 µM) and a GI50 (HT-29) of 0.06 µg/mL (≈ 0.11 µM). For the same compound, the GI50 (SK-MEL-5) was 0.03 µg/mL (≈ 0.0552 µM) and the GI50 (Malme-3M) was 0.1 µg/mL (≈ 0.184 µM).
